Assay results reported in ChEMBL document CHEMBL2203234, “Optimisation of imidazole compounds as selective TAAR1 agonists: discovery of RO5073012” (Bioorg Med Chem Lett, 2012).
In brackets after ≈: the same amount, converted by molar mass. One block for each compound: values may come before it.

Legend:
[1] = tested on: CHL; assay: Selectivity ratio of Ki for human adrenergic alpha2A receptor expressed in CHL cells to Ki for human TAAR1 receptor; type: cell-based
[2] = molecular target: T1, Trace amine-associated receptor 1 (Homo sapiens, UniProt Q96RJ0); assay: Displacement of (S)-4-(2,4-difluorophenyl-3-tritio) -4,5-dihydro-2-oxazolamine from human TAAR1 receptor expressed in HEK293 cells after 90 mins by beta counting analysis; type: cell-based
T1 sequence (Q96RJ0 whole entry): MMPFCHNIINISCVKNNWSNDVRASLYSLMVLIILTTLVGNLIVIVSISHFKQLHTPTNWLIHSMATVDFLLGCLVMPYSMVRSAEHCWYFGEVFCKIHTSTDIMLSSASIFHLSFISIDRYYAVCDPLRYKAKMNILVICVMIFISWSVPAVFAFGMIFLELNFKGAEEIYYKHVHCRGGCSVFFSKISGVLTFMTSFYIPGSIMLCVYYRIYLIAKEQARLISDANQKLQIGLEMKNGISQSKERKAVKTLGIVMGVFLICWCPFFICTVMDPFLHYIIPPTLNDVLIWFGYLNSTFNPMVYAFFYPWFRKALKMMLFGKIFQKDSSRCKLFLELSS

[3] = molecular target: Trace amine-associated receptor 1 (Rattus norvegicus, UniProt Q923Y9); assay: Agonist activity at rat TAAR1 receptor expressed in HEK293 cells after 30 mins; type: functional, cell-based
Chain of Trace amine-associated receptor 1 (Rattus norvegicus, UniProt Q923Y9) (Q923Y9 whole entry): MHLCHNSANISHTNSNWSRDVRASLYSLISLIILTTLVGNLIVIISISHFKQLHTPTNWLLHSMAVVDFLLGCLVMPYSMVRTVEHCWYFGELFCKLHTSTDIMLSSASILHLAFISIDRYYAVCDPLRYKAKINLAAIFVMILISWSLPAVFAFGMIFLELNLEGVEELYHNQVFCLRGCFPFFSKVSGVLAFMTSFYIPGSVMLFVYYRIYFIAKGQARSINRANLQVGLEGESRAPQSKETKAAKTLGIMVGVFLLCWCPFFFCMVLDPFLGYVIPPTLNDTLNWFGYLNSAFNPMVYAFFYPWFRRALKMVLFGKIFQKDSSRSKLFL

[4] = Thermodynamic solubility of the compound at pH 6.5; type: physicochemical; conditions: buffer, read-out: Therm_solubility
Summary of the method: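 Thermodynamic solubility determined using solid material, with the final pH being 6.5; value expressed in µg/ml.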

[5] = Lipophilicity, log D of the compound; type: physicochemical; conditions: octanol/water
Summary of the method: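 Distribution coefficient (logD) measured at pH 7.4.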

[6] = Permeability of the compound by PAMPA assay; type: ADME; conditions: read-out: permeability
[7] = Dissociation constant, pKa of the compound; type: physicochemical
[8] = tested on: Liver; assay: Intrinsic clearance in mouse liver microsomes assessed per mg protein; type: ADME, Microsome
[9] = tested on: Liver microsomes; assay: Intrinsic clearance in rat liver microsomes assessed per mg protein; type: ADME, Microsome
[10] = tested on: Liver microsomes; assay: Intrinsic clearance in human liver microsomes assessed per mg protein; type: ADME, Microsome
[11] = Clearance in mouse at 5 mg/kg, iv; type: ADME, organism-based; set-up: dose 5 mg/kg, route intravenous; conditions: in vivo
[12] = Clearance in rat at 4.8 mg/kg, iv; type: ADME, organism-based; set-up: dose 4.8 mg/kg, route intravenous; conditions: in vivo
[13] = Volume of distribution at steady state in mouse at 5 mg/kg, iv; type: ADME, organism-based; set-up: dose 5 mg/kg, route intravenous; conditions: in vivo, read-out: Vdss
[14] = Volume of distribution at steady state in rat at 4.8 mg/kg, iv; type: ADME, organism-based; set-up: dose 4.8 mg/kg, route intravenous; conditions: in vivo, read-out: Vdss
[15] = Ratio of drug level in brain to plasma in mouse at 5 mg/kg, iv; type: ADME, organism-based; set-up: dose 5 mg/kg, route intravenous; conditions: brain and plasma, read-out: BPR
[16] = Ratio of drug level in brain to plasma in rat at 4.8 mg/kg, iv; type: ADME, organism-based; set-up: dose 4.8 mg/kg, route intravenous; conditions: brain and plasma, read-out: BPR
[17] = Cmax in mouse at 10 mg/kg, po; type: ADME, organism-based; set-up: dose 10 mg/kg, route oral; conditions: in vivo
[18] = Cmax in rat at 3.8 mg/kg, po; type: ADME, organism-based; set-up: dose 3.8 mg/kg, route oral; conditions: in vivo
[19] = Half life in mouse at 10 mg/kg, po; type: ADME, organism-based; set-up: dose 10 mg/kg, route oral; conditions: in vivo
[20] = Half life in rat at 3.8 mg/kg, po; type: ADME, organism-based; set-up: dose 3.8 mg/kg, route oral; conditions: in vivo
[21] = Oral bioavailability in mouse at 10 mg/kg; type: ADME, organism-based; conditions: in vivo
[22] = Oral bioavailability in rat at 3.8 mg/kg; type: ADME, organism-based; conditions: in vivo
[23] = Fraction unbound in mouse plasma; type: ADME, cell-free
[24] = Fraction unbound in rat plasma; type: ADME, cell-free
[25] = tested on: Rattus norvegicus; assay: Inhibition of cocaine-induced hyperlocomotion in po dosed Wistar rat assessed as reduction in locomotor activity after 30 mins; type: functional, organism-based
Summary of the method: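 Rats were pretreated orally with several doses of test compound. Hyperlocomotion was then induced with cocaine at 20 mg/kg i.p., and the reduction in locomotor activity was recorded.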

[26] = molecular target: Trace amine-associated receptor 1 (Mus musculus) (UniProt Q923Y8); assay: Agonist activity at mouse TAAR1 receptor expressed in HEK293 cells after 30 mins relative to control; type: functional, cell-based
Chain of Trace amine-associated receptor 1 (Mus musculus) (Q923Y8 whole entry): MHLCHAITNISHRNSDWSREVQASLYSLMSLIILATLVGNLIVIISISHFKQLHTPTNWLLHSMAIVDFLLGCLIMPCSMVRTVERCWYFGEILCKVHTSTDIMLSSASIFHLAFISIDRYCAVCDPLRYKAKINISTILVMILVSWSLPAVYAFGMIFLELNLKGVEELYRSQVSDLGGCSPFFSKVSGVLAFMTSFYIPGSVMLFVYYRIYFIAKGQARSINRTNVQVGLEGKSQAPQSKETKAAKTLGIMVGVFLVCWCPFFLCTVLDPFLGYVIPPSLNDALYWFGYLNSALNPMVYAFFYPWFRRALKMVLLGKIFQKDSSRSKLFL

[27] = molecular target: Trace amine-associated receptor 1 (Rattus norvegicus) (UniProt Q923Y9); assay: Agonist activity at rat TAAR1 receptor expressed in HEK293 cells after 30 mins relative to control; type: functional, cell-based
Chain of Trace amine-associated receptor 1 (Rattus norvegicus) (Q923Y9 whole entry): as the sequence (Q923Y9 whole entry) above

[28] = molecular target: Trace amine-associated receptor 1 (Mus musculus, UniProt Q923Y8); assay: Agonist activity at mouse TAAR1 receptor expressed in HEK293 cells after 30 mins; type: functional, cell-based
Chain of Trace amine-associated receptor 1 (Mus musculus, UniProt Q923Y8) (Q923Y8 whole entry): as the sequence (Q923Y8 whole entry) above

Compound: c1ccc2c(c1)CCCN2Cc1c[nH]cn1
- Ratio Ki [1]: 4

Compound: FC(F)(F)c1cccc(C(F)(F)F)c1Cc1ncc[nH]1
- Ki [2]: 13300 nM

Compound: c1ccc2c(c1)CCCN2Cc1cnc[nH]1
- Ki [2]: 12 nM

Compound: CC(C)N(Cc1cnc[nH]1)c1ccc(Cl)cc1
- EC50 [3]: 25 nM
- solubility thermodynamic [4]: 97 µg/mL (≈ 388 µM)
- logD [5]: 3.3
- Papp [6]: 2.7 ×10⁻⁶ cm/s
- pKa [7]: 3.5
- CLint [8]: 17.5 µL/min/mg
- CLint [9]: 70 µL/min/mg
- CLint [10]: 18 µL/min/mg
- clearance [11]: 24 mL/min/kg
- clearance [12]: 40 mL/min/kg
- Vd [13]: 2 L/kg
- Vd [14]: 4.1 L/kg
- Kp [15]: 0.6
- Kp [16]: 6.6
- Cmax [17]: 1740 ng/mL
- Cmax [18]: 519 ng/mL
- half-life [19]: 1.8 h
- half-life [20]: 1 h
- bioavailability [21]: 86%
- bioavailability [22]: 66%
- fraction unbound [23]: 0.08
- fraction unbound [24]: 0.06
- inhibition [25]: Dose-dependent effect
- Emax [26]: 26%
- Emax [27]: 24%

Compound: COc1cccc(N(Cc2cnc[nH]2)C(C)C)n1
- EC50 [3]: 25 nM
- Emax [26]: 35%
- Emax [27]: 18%

Compound: c1ccc(CC2=NCCN2)cc1 [TOLAZOLINE]
- Ki [2]: 1640 nM
- Ratio Ki [1]: 0.06

Compound: Clc1cccc(Cl)c1Cc1ncc[nH]1
- Ki [2]: 1390 nM
- Ratio Ki [1]: 0.7

Compound: COc1cccc(N(Cc2cnc[nH]2)C(C)C)c1
- EC50 [28]: 72 nM
- EC50 [3]: 61 nM
- Emax [26]: 55%
- Emax [27]: 25%

Compound: CC(C)N(Cc1cnc[nH]1)c1cc(Cl)cc(Cl)c1
- Ki [2]: 4 nM
- Ratio Ki [1]: 37

Now from value to compound, other results behind:

- EC50 [28]: 10 nM
- EC50 [3]: 27 nM
- Emax [26]: 50%
- Emax [27]: 22%
Compound: CC(C)N(Cc1cnc[nH]1)c1cccc(Cl)c1

- Ki [2]: 4250 nM
Compound: c1ccc(NCc2ncc[nH]2)cc1
- Ratio Ki [1]: 0.2

- EC50 [28]: 28 nM
- EC50 [3]: 7.3 nM
- Emax [26]: 45%
- Emax [27]: 34%
Compound: CC(C)N(Cc1cnc[nH]1)c1ccccc1

- EC50 [28]: 500 nM
- EC50 [3]: 400 nM
- Emax [26]: 54%
- Emax [27]: 60%
Compound: CC(C)N(Cc1ncc[nH]1)c1cccc(Cl)c1

- Ki [2]: 1270 nM
Compound: CN(Cc1ncc[nH]1)c1ccccc1
- Ratio Ki [1]: 0.2
